In PubChem BioAssay AID1046 (PCMD, 2008):
The whole screen tested about 220,000 compounds, of which about 560 (0.25%) were called active.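 Rule for the calls: active = inhibition at or above 40%; inactive = inhibition below 40%.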 The full list was thinned out, with actives kept by preference.

What follows are molecules tested against Prothrombin (Homo sapiens) (UniProt P00734) (assay: blockers of thrombin peptide substrate cleavage – biochemical, 1536-well, fluorogenic AMC substrate, counter-screen for coagulation protease inhibitor project, primary screen (AID 1046;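 note: 0% = enzyme with no compound and 100% = wells without enzyme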)). Details: alpha-thrombin, Boc-VPR-AMC fluorogenic substrate cleavage; at 5 µM; hits give high values.
Summary of the method: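 Material: human alpha-thrombin enzyme / Medium: pH 7.5 Tris (50 mM) with NaCl 150 mM, Tween 20 0.05% / Compound: single-point dosing at 5 µM, 0.2% DMSO / Incubation: enzyme reaction carried out at room temperature / Detection: AMC fluorescence, 355/460 nm / Read-out basis: percent inhibition scaled between no-compound controls and no-enzyme blanks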

SMILES | inhibition
CCOc1nc(NCCN2CCOCC2)nc(Nc2ccc(C)cc2)n1 | 63.7% (active)
Cc1[nH]c2ccccc2c1-c1ccc(Cl)nn1 | 1.85% (inactive)
CC(C)(C)C1CCC(OC(=O)CCC(=O)Nc2ccccc2)CC1 (stereo unspecified) | -0.51% (inactive)
N#Cc1c(C(F)(F)F)cc(-c2cccs2)nc1N1CCCCC1 | -5.35% (inactive)
CCOC(=O)C1(CCOC)CCN(Cc2ccc(C(=O)OC)cc2)CC1 | -3.33% (inactive)
Cc1ccc(NC(=S)NCCN2CCOCC2)cc1 | -1.01% (inactive)
COc1ccc(C(C)=O)cc1CSc1nc2nc(C)cc(C)n2n1 | -1.59% (inactive)
CCc1nnc(NC(=O)CCC(=O)O)s1 | 8.11% (inactive)
CCOC(=O)C1CCN(c2ccc(C(=O)O)cc2[N+](=O)[O-])CC1 | -6.48% (inactive)
CC/C=C/C(=O)N1CC2(CC(c3cccc(NC(=O)CC)c3)=NO2)C[C@H]1C(N)=O (stereo partly specified) | -2.66% (inactive)
COc1ccc(C/C(C)=N/NC(=O)c2cc(C)oc2C)cc1 | 0.98% (inactive)
Cc1ccc(C)c(NC(=S)NCC(c2cccnc2)N2CCOCC2)c1 (stereo unspecified) | -3.59% (inactive)
COCCOC(=O)c1c(C)oc2cc(Br)c(OCC(N)=O)cc12 | -6.6% (inactive)
COC(=O)c1onc(-c2c(OC)cc(OC)cc2OC)c1C(=O)OC | 1.99% (inactive)
CSc1c(SCc2ccccc2)cnn(Cc2ccccc2)c1=O | 0.48% (inactive)
CCOC(=O)CSC1=N/C(=C/c2ccc(-n3cncn3)cc2)C(=O)N1C(C)=O | 86.8% (active)
O=C(Cn1cnc([N+](=O)[O-])n1)NCCc1ccccc1 | -6.67% (inactive)
Clc1ccc(CSc2nnc3c(n2)[nH]c2ccccc23)cc1 | -0.71% (inactive)
O=C(Cn1cc(C(=O)c2cccs2)c2ccccc21)NCc1cccs1 | -2.66% (inactive)
Cn1cc(CN2CCCCC2c2ccccn2)c(-c2ccc3c(c2)OCCO3)n1 (stereo unspecified) | -14.8% (inactive)
Cc1ccc(OCCOCCOc2ccc(Br)cc2/C=N\NC(=O)c2ccncc2)cc1 | -13.6% (inactive)

SMILES | inhibition
CC(C)Oc1ccc(CCC(=O)NNC(=S)NCc2ccccc2)cc1 | 5.08% (inactive)
Cc1ccc(S(=O)(=O)/N=C(\CN2CCOCC2)N2CCOCC2)cc1 | -16.3% (inactive)
CN(c1ccc(OCC(=O)NC2=NCCS2)cc1)S(=O)(=O)c1ccc(F)cc1 | -4.51% (inactive)
CCN(CC)CCC(c1ccc2c(c1)OCO2)c1c(OC)cc(OC)c2c(-c3ccccc3)cc(=O)oc12 (stereo unspecified) | -12.8% (inactive)
CCCCNS(=O)(=O)c1ccc2nc(SCC(=O)Nc3cc(C)cc(C)c3)[nH]c2c1 | -6.37% (inactive)
COc1ccc(CNC(=O)CN(Cc2ccc(Cl)cc2)S(C)(=O)=O)cc1 | -2.34% (inactive)
CCCC/C(C)=N/NC(=O)NC1CCCCC1 | -6.13% (inactive)
O=C1N(c2ccccc2)C(=Nc2ccccc2)SC12CC2 | -5.96% (inactive)
CC1CN(S(=O)(=O)c2ccc(C(=O)NN3CCN(C)CC3)cc2)CC(C)O1 (stereo unspecified) | -9.4% (inactive)
Cc1ccc(SCc2c(C(=O)N/N=C/C3CC=CCC3)nnn2-c2nonc2N)cc1 (stereo unspecified) | -0.65% (inactive)
Cc1cc(C)cc(C(=O)NC2C(=O)N3C(C(=O)O)=C(CSc4nnc(C)s4)CSC23)c1 (stereo unspecified) | -12% (inactive)
CCOC(=O)CSc1nc(C)cc2c1C(=O)OC2 | -3.04% (inactive)
CCCC(O)(CCC)C(=O)NN(C(=O)CCl)c1cccc(C)c1 | -0.4% (inactive)
CCC(C)[C@@H](C(=O)N1CCNCC1)n1cc(CCCCN)nn1 (stereo partly specified) | -2.39% (inactive)
CC(=O)NCCC(=O)Nc1nc(C)c(Cc2ccc3c(c2)OCO3)s1 | -4.26% (inactive)
COC(=O)c1cc2c(N)c(C(=O)c3ccc(Cl)cc3)sc2nc1C(OC)OC | 3.67% (inactive)
CN(C)c1cc(-c2ccc(F)cc2)oc(=O)c1Cl | -0.75% (inactive)
CC1=C(C)CC(C(=O)NNC(=O)c2ccccc2O)C(C(=O)O)C1 (stereo unspecified) | -3.8% (inactive)
Cc1nc(N2CCCC2C(=O)O)c2oc3ccccc3c2n1 (stereo unspecified) | 2.84% (inactive)
COc1ccc(-n2c(O)c(C=NCC(c3ccco3)N3CCCC3)c3ccccc3c2=O)cc1OC (stereo unspecified) | 1.85% (inactive)
CC(C)Cc1ccc(C(C)C(=N)N)cc1 (stereo unspecified) | -0.2% (inactive)

SMILES | inhibition
Cc1cc(C)n2nc(C(=O)N3CCN(Cc4ccc5c(c4)OCO5)CC3)nc2n1 | -9.34% (inactive)
CCN(C(=O)CSc1nnc2ccccn12)C1CCS(=O)(=O)C1 (stereo unspecified) | 2.43% (inactive)
O=C(O)C(F)(F)C(NCc1ccccc1)c1ccccc1 (stereo unspecified) | 5.86% (inactive)
Nc1ccccc1Sc1cc(Cl)nnc1Cl | 14.4% (inactive)
O=C(CSc1ccc([N+](=O)[O-])cn1)Nc1ccc(N2CCOCC2)c(Cl)c1 | -6.75% (inactive)
C=CCN(C(=O)Nc1ccc2c(c1)nc(C)n2C)c1ccccc1 | 43.6% (active)
CN1CCN(c2ncc3c(n2)CC(c2ccccc2F)CC3=O)CC1 (stereo unspecified) | -5.02% (inactive)
CC(C)N1C(=O)N(c2ccccc2)C(C)(O)CC1(C)C (stereo unspecified) | -4.92% (inactive)
O=C(NCC1CCCO1)c1cc(-c2ccccc2)nc2ccccc12 (stereo unspecified) | 3.52% (inactive)
CCSc1nc(C)nc2c1oc1ccccc12 | 4.11% (inactive)
CC1CC(=O)Nc2ccccc2N1S(=O)(=O)c1cccs1 (stereo unspecified) | -3.5% (inactive)
O=C(Nc1ccccc1F)c1ccc(Cn2cc(Br)cn2)cc1 | 0.95% (inactive)
COc1c(C)cc(C(=O)C2CCCN(S(=O)(=O)c3c(C)noc3C)C2)cc1C (stereo unspecified) | 41.9% (active)
C/C(=N\NC(=O)CSc1nc2ccccc2c(=O)n1-c1ccccc1C)c1cccs1 | 0.36% (inactive)
COc1ccccc1NC(=O)c1cc(Cl)nnc1Cl | -8.6% (inactive)
CN(C(=O)c1c(Cl)cnn1C)C12CC3CC(CC(C3)C1)C2 | -15.4% (inactive)
CCC(C(=O)Nc1ccc(C(C)C)cc1)c1ccccc1 (stereo unspecified) | -7.56% (inactive)
COc1cc(NC(=O)c2ccc(CNc3c(N4CCCC4)c(=O)c3=O)cc2)cc(OC)c1OC | 3.4% (inactive)
CCOC(=O)C1(C)NC(c2ccco2)C2C(=O)N(c3ccccc3)C(=O)C21 (stereo unspecified) | -2.99% (inactive)
